APJ ag: agonists of human APJ apelin receptor. P35414. CHO-K1 APJ PathHunter beta-arrestin, luminescence; 0% DMSO wells, 100% apelin. activation, % at 20 µM. actives 0.11% (n = 330,000);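 active = activation more than six SD over the plate average, tested at 20 µM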
Target sequence (P35414 whole entry, looked up): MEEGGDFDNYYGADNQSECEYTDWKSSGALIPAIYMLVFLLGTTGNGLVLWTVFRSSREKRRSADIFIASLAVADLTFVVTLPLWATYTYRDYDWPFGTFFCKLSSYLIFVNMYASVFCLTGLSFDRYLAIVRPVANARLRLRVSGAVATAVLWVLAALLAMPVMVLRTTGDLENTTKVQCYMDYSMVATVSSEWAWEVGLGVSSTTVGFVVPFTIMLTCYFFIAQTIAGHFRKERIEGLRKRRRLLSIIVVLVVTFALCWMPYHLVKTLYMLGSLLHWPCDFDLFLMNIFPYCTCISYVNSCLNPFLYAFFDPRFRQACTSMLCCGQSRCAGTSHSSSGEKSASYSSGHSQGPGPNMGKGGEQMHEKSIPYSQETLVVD
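Assay system – PathHunter CHO-K1 APJ (AGTRL-1) beta-arrestin reporter cells · Compound – one dose, 20 µM compound, 1% DMSO · Timing – compound 90 min 25 °C, reagent 1 h · Measured by – luminescence from split beta-galactosidase complementation, Galacton Star/Emerald II substrate · Measure – beta-arrestin recruitment to APJ as agonist activity, luminescent signal · Benchmarks – DMSO vs Apelin-13 10 nM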
CXCR6 block: CXCR6 (human) receptor inhibition; O00574; CHO-K1 PathHunter CXCR6 beta-arrestin, luminescence; inhibition, % at 20 µM; actives 0.36% (n = 360,000); AID 602244; in the data active = inhibition above about 34%, passing the limit was not always enough;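 also: antagonist mode with CXCL16 agonist at 10 nM final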
Target sequence (O00574 whole entry, looked up): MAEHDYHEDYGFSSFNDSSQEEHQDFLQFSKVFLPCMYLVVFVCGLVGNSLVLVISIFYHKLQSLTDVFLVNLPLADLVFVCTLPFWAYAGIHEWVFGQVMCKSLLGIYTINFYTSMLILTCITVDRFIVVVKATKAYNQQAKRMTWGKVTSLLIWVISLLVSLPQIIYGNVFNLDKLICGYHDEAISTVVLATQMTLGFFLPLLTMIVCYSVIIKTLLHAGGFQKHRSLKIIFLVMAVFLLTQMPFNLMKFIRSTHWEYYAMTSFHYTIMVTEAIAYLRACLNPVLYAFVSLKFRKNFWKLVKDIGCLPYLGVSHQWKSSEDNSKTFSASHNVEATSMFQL
PfGluPho inh: PfG6PD (Plasmodium falciparum) enzyme inhibition. actives 0.78% (n = 350,000). PfGluPho enzyme, NADPH resazurin-diaphorase fluorescence. inhibition, % at 20 µM. AID 504690;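 active = inhibition reaching at least a set limit at 20 µM in the primary screen, cut at about 59% in these data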
CCR6 antagonist: blocks CCL20-driven beta-arrestin recruitment at human CCR6; CHO-K1 CCR6 PathHunter beta-arrestin, luminescence, CCL20-stimulated; inhibition, % at 20 µM; actives 0.49% (n = 340,000); AID 493098;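 active = compounds whose inhibition of the agonist-driven luminescence signal at 20 µM reaches about 50%, limit read from the data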;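 also: cells stimulated with CCL20 at 14 nM final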
APJ antag: blocks the human apelin receptor APJ | P35414 | CHO-K1 APJ beta-arrestin complementation, luminescence | inhibition, % at 20 µM | actives 0.32% (n = 330,000);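 active = inhibition above about 40% at 20 µM, limit read from the data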;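 also: cells challenged with 10 nM apelin-13 agonist together with compound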
Beta2AR agonist: agonists of human beta-2 adrenergic receptor inducing internalization; P07550; Am2.2-beta2AR cells, FAP receptor internalization, flow cytometry; response, % (no concentration beside the values); actives 0.43% (n = 340,000); AID 504454;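 active = response above a set limit, near 3 SD of response in nonfluorescent compounds, cut at about 42% in these data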
APJ antag confirm: confirmation of human APJ apelin receptor antagonists. inhibition, % at 20 µM. AID 2766. actives 66% (n = 950). shares compounds with APJ antag. APJ beta-arrestin recruitment, luminescence, antagonist mode; in the data active = inhibition above about 50%
Each line names hits and unclear results; the compound was inactive in the other large screens (follow-up assays come after a bar, where shown). Only some compounds are listed: those with a hit (about 1.7% of all), similar ones and a draw of the others.

CC1=NN(c2ccc(C(=O)OC(C)C)cc2)C(=O)/C1=C\C=C\c1ccco1	APJ antag 57.3 | APJ antag confirm 51.0
O=C(N/N=C/c1c[nH]c2ccccc12)c1cccc([N+](=O)[O-])c1	none
Cc1[nH]c2ccccc2c1Cc1nnc(SCc2ccccc2)o1	APJ antag 48.3 | APJ antag confirm inactive
CN(C)c1ccc(/C=C2\N=C(c3ccc(Cl)c([N+](=O)[O-])c3)NC2=O)cc1	CXCR6 block 44.7, CCR6 antagonist 63.0, APJ antag 52.2 (no result: Beta2AR agonist) | APJ antag confirm 104.5
Cc1cc(NC(=O)CS(=O)(=O)c2cn(Cc3cccc(Cl)c3)c3ccccc23)no1	none (no result: APJ ag, PfGluPho inh, CCR6 antagonist, APJ antag, Beta2AR agonist)
COc1ccc(NC(=O)CSc2nc3ccncc3[nH]2)c(OC)c1	none
O=C(O)c1ccc(Cl)c(NC(=O)C2CCN(S(=O)(=O)c3ccc4c(c3)OCCO4)CC2)c1	none (no result: APJ ag, CCR6 antagonist, APJ antag, Beta2AR agonist)
CC[C@H]1OC(=O)[C@H](C)[C@@H](O[C@H]2C[C@@](C)(OC)[C@@H](O)[C@H](C)O2)[C@H](C)[C@@H](O[C@@H]2O[C@H](C)C[C@H](N(C)C)[C@H]2O)[C@](C)(O)C[C@@H](C)C(=NOCOCCOC)[C@H](C)[C@@H](O)[C@]1(C)O	none
CCC(CO)NC(=O)c1ccc(-c2nn(C)c(=O)c3ccccc23)cc1 (stereo unspecified)	APJ antag 49.7 | APJ antag confirm inactive
CCOC(=O)c1cnc(Nc2nc3ccccc3o2)nc1CSC(=S)N(CC)CC	APJ antag 46.1 | APJ antag confirm inactive
O=C(CSc1nc2ccccc2o1)Nc1nncs1	APJ antag 52.4 | APJ antag confirm inactive
CCN(CC)CCCn1c2c(c(SCC(=O)Nc3cc(OC)cc(OC)c3)nc1=O)CCC2	APJ antag 55.1 | APJ antag confirm inactive
N=c1c2c(ncn1CCCO)Oc1c(ccc3ccccc13)C2c1ccccc1 (stereo unspecified)	none
CCN(CC)CCCNCC(=O)Nc1ccc(OC)c(Cl)c1	none (no result: CXCR6 block, PfGluPho inh, CCR6 antagonist, Beta2AR agonist)
O=C(COC(=O)c1ccccc1F)c1ccc(-n2nncc2-c2ccco2)cc1	APJ antag 41.3 | APJ antag confirm inactive
Oc1ccc(N=Nc2ccc3c(c2)OCCO3)c2ncccc12	CCR6 antagonist 54.0, APJ antag 52.8 | APJ antag confirm 89.4
CCOc1ccc(NC(=O)CC2C(=O)N(CC)C(=S)N2CCN2CCOCC2)cc1 (stereo unspecified)	APJ antag 46.3 | APJ antag confirm inactive
CC(c1ccccc1)N1C(=O)OC(C)(C)C1(C)O (stereo unspecified)	APJ antag 72.3 | APJ antag confirm inactive
CCN(CC)C(=O)CSc1nnc(COc2ccccc2)n1N	none
Cc1ccc(NNC(=O)c2cc(C(C)(C)C)nn2Cc2ccccc2)cc1	APJ antag 41.0 | APJ antag confirm 102.6
CCCCn1nnnc1C1(C)CCC(=O)N1CCc1ccc(OC)c(OC)c1 (stereo unspecified)	none (no result: APJ ag, PfGluPho inh, CCR6 antagonist, APJ antag, Beta2AR agonist)
Cc1cccc(N=Nc2ccc(O)c3ncccc23)c1	APJ antag 41.8 | APJ antag confirm 83.1
CCN(CC)S(=O)(=O)c1cccc(N=Nc2c(O)c3ccccc3oc2=O)c1	CCR6 antagonist 58.9, APJ antag 40.3 | APJ antag confirm inactive
CC(=O)N1CCN(S(=O)(=O)c2ccc(S(=O)(=O)N3CCCC(C)C3)cc2)CC1 (stereo unspecified)	none
CCN(CC)S(=O)(=O)c1cc(OC)ccc1N=Nc1ccc(O)c2ncccc12	CCR6 antagonist 54.9, APJ antag 43.1 | APJ antag confirm inactive
COc1ccc(NC(=O)N2CCCCC2c2cccnc2)cc1 (stereo unspecified)	none
CC1CC(=O)Nc2ccccc2N1S(=O)(=O)c1ccccc1 (stereo unspecified)	APJ antag 59.5 | APJ antag confirm inactive
CN1CCN(C2=C(Cl)C(=O)N(C3CCCCC3)C2=O)CC1	none
CCCCN(C(=O)CCCc1nc2ccccc2c(=O)[nH]1)c1c(N)n(CC(C)C)c(=O)[nH]c1=O	none
Cc1ccc(N=C2C(=O)Nc3ccccc32)cc1	CCR6 antagonist 56.5, APJ antag 40.5 | APJ antag confirm 77.5
Cc1cccc(Nc2n[nH]c(=S)s2)c1C	none
N#C/C(=N\Nc1ccc(S(=O)(=O)N2CCCCCC2)cc1)C(N)=S	APJ antag 48.2 | APJ antag confirm 64.4
Cc1ccccc1Nc1nc(-c2cccnc2)nc2ccccc12	none
CCOc1cc(-c2c(C)c(C)nc(N)c2C#N)ccc1O	none
O=C(CCC1CCCC1)NCCCNC(=O)CCC1CCCC1	none
COc1ccc(-n2c(SCC(=O)N(C)C3CCS(=O)(=O)C3)nc3ccc(O)cc3c2=O)cc1OC (stereo unspecified)	none
NS(=O)(=O)c1ccc(NNC(=O)c2ccc(Br)o2)c([N+](=O)[O-])c1	CCR6 antagonist 68.6, APJ antag 52.2 | APJ antag confirm 82.2
COc1ccc(NC(=O)/C(Cl)=C(/Cl)S(=O)Cc2ccc(Cl)cc2)cn1 (stereo unspecified)	CXCR6 block 99.5, CCR6 antagonist 99.7, APJ antag 82.9 | APJ antag confirm 105.4
Cc1ccc(OCC(=O)Nc2ccc3c(c2)OCO3)c(C)c1	APJ antag 66.5 | APJ antag confirm inactive
CC1CCCCN1C(=O)CSc1nc2cc3c(cc2c(=O)n1Cc1ccc2c(c1)OCO2)OCO3 (stereo unspecified)	APJ antag 54.9 | APJ antag confirm 57.3
O=C(c1cccs1)c1cn(CC(=O)N2CCc3ccccc3C2)c2ccccc12	APJ antag 42.8 | APJ antag confirm inactive
COC(=O)c1ccc(-n2c(C)cc(C(=O)CSc3cccc[n+]3[O-])c2C)cc1	none
N#Cc1cnn2c3c(cnc12)C(=O)N1CCc2ccccc2C1C3 (stereo unspecified)	APJ antag 47.6 | APJ antag confirm inactive
N#Cc1c(-c2ccccc2)nc(SCC(=O)NC2CCCCC2)[nH]c1=O	none
NS(=O)(=O)c1ccc(N=Nc2ccc(O)c3ncccc23)cc1	CXCR6 block 48.3, CCR6 antagonist 63.7, APJ antag 48.7 | APJ antag confirm 86.7
Cc1ccc(-c2nn(-c3ccccc3)cc2/C=C2\SC(=S)N(CC(=O)O)C2=O)cc1	none
Cc1noc(C)c1C(=O)NNc1ccc(C(C)C)cc1	APJ antag 46.7 | APJ antag confirm 102.3
Cc1ccccc1OCC(=O)NCC(=O)N/N=C/c1cccc([N+](=O)[O-])c1	none (no result: CXCR6 block, PfGluPho inh, CCR6 antagonist, Beta2AR agonist)
Cc1ccc(/C=N/N2CCN(c3ccncc3S(=O)(=O)N3CCCCC3)CC2)cc1	none
COc1ccc(C(CCNCc2ccc(N(C)C)cc2)C(C)C)cc1 (stereo unspecified)	none
OC1CN=C2CCCc3c2n(c2ccc(Cl)cc32)C1 (stereo unspecified)	CXCR6 block 52.1, CCR6 antagonist 67.9, APJ antag 61.3 | APJ antag confirm 100.6
N#Cc1cnc(Nc2nc3ccccc3o2)nc1-c1ccccc1	CCR6 antagonist 54.7, APJ antag 52.4 | APJ antag confirm inactive
N#CCC(=O)Nc1ccc(C(=O)NCCC(c2ccccc2)c2ccccc2)cc1	none
O=C1Nc2ccccc2C1=Nc1ccc(Br)cc1	CXCR6 block 42.3, CCR6 antagonist 68.8, APJ antag 63.0 | APJ antag confirm 146.8

Source: PubChem BioAssay (several laboratories)
